Measured values as given in ChEMBL document CHEMBL1126988, “Quinolone antibacterials containing the new 7-[3-(1-aminoethyl)-1- pyrrolidinyl] side chain: the effects of the 1-aminoethyl moiety and its stereochemical configurations on potency and in vivo efficacy” (J Med Chem, 1993).
Converted amounts (≈) assume the structure as drawn.

Key:
DNA gyrase = DNA gyrase (Escherichia coli, UniProt P0AES4+P0AES6); experiment: Inhibition against DNA gyrase; format: protein-complex assay
Pseudomonas aeruginosa = experiment: Minimum inhibitory concentration was evaluated in vitro against Pseudomonas aeruginosa UI-18; format: functional
Method in brief: (§1)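 Standard microtitration broth assay against a panel of 10 Gram-positive and Gram-negative organisms. MIC read in µg/mL and averaged over multiple experiments.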

Klebsiella pneumoniae = experiment: Minimum inhibitory concentration was evaluated in vitro against Klebsiella pneumoniae MGH2; format: functional; method in brief: as §1
Escherichia coli [1] = experiment: Antibacterial activity in vitro against Escherichia coli Vogel; format: functional; method in brief: as §1
Streptococcus pyogenes [2] = experiment: Compounds were evaluated in vivo for antibacterial activity for mouse protection against Streptococcus pyogenes C 203 after oral administration; format: functional; conditions: for ED50: Streptococcus pyogenes, C 203, po, read-out: PD50
Escherichia coli [3] = experiment: Antibacterial activity against Escherichia coli Vogel after subcutaneous administration in mouse; format: functional; conditions: for ED50: Escherichia coli, sc, read-out: PD50
Enterobacter cloacae = experiment: Minimum inhibitory concentration in vitro against Enterobacter cloacae MA 2646; format: functional
Staphylococcus aureus [4] = experiment: Minimum inhibitory concentration was evaluated in vitro against Staphylococcus aureus H 228; format: functional; method in brief: as §1
Providencia rettgeri = experiment: Minimum inhibitory concentration was evaluated in vitro against Providencia rettgeri M1771; format: functional; method in brief: as §1
Escherichia coli [5] = experiment: Antibacterial activity against Escherichia coli Vogel after oral administration in mouse; format: functional; conditions: for ED50: Escherichia coli, po, read-out: PD50
Enterococcus faecalis [6] = experiment: Minimum inhibitory concentration was evaluated in vitro against Enterococcus faecalis MGH-2; format: functional; method in brief: as §1
Streptococcus pyogenes [7] = experiment: Antibacterial activity measured as mouse protection against Streptococcus pyogenes C 203 after subcutaneous administration; format: functional; conditions: for ED50: Streptococcus pyogenes, C 203, sc, read-out: PD50
Staphylococcus aureus [8] = experiment: Minimum inhibitory concentration was evaluated in vitro against Staphylococcus aureus UC 76; format: functional; method in brief: as §1
Streptococcus pyogenes [9] = experiment: Minimum inhibitory concentration was evaluated in vitro against Streptococcus pyogenes C 203; format: functional; method in brief: as §1
Streptococcus pneumoniae [10] = experiment: Minimum inhibitory concentration was evaluated in vitro against Streptococcus pneumoniae SV-1; format: functional; method in brief: as §1
[11] = Clonogenic cytotoxicity against hamster V-79 cells; format: functional, Cricetulus griseus, V79
Method in brief: (§2)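 Chinese hamster V-79 cells grown overnight, then drug-treated for 3 h at 37 °C. Medium is replaced with fresh medium and cells are incubated 5 days to allow colony formation. IC50 (µg/mL) is the concentration inhibiting colony formation by 50% relative to control.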

Streptococcus pneumoniae [12] = experiment: Antibacterial activity expressed as Minimum inhibitory concentration was evaluated in vitro against Streptococcus pneumoniae SV-1; format: functional
Method in brief: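 Standard microtitration broth MIC (μg/mL), averaged from multiple experiments; one of a 10-organism Gram-positive/Gram-negative panel.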

Mus musculus [13] = species on record: Mus musculus; experiment: Compound was evaluated for phototoxicity no-effect dose in mouse; format: functional
Method in brief: (§3)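 Depilated female CD-1 mice, five per dose plus controls. Animals are dosed orally and then exposed daily to UV-A (320–400 nm) for 3 h, for up to 4 days or until a definite positive response. Redness or erythema relative to controls, read 24 h after irradiation, counts as positive. Reported as the highest dose with no effect (mg/kg).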

Mus musculus [14] = species on record: Mus musculus; experiment: Compounds were evaluated for phototoxicity no-effect dose in mouse; format: functional; method in brief: as §3
Streptococcus pyogenes [15] = experiment: Antibacterial activity expressed as Minimum inhibitory concentration was evaluated in vitro against Streptococcus pyogenes C 203; format: functional; method in brief: as §1
[16] = molecular target: DNA gyrase (Escherichia coli) (UniProt P0AES6+P0AES4); experiment: Initial inhibition as minimal concentration to induce cleavage of DNA gyrase complex; format: protein-complex assay
Method in brief: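 DNA gyrase isolated and purified from E. coli H560. Uses the initial cleavage method with relaxed Col E1 plasmid DNA as substrate. Read-out is the lowest drug concentration (µg/mL) giving detectable cleavage, seen by agarose gel electrophoresis with ethidium bromide staining. Averaged over multiple experiments, accurate to ±50%.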

[17] = Compound was evaluated for clonogenic cytotoxicity against hamster V-79 cells; 50% Inhibition; format: functional, cell-based; conditions: Cricetulus griseus, V79; method in brief: as §2
Enterococcus faecalis [18] = experiment: Antibacterial activity expressed as Minimum inhibitory concentration was evaluated in vitro against Enterococcus faecalis MGH-2; format: functional; method in brief: as §1
[19] = Staphylococcus aureus, read-out: MIC
[20] = Pseudomonas aeruginosa, read-out: MIC
[21] = Klebsiella pneumoniae, read-out: MIC
[22] = Escherichia coli, read-out: MIC
[23] = Enterobacter cloacae, read-out: MIC
[24] = Providencia rettgeri, read-out: MIC
[25] = Enterococcus faecalis, read-out: MIC
[26] = Streptococcus pyogenes, read-out: MIC
[27] = Streptococcus pneumoniae, read-out: MIC

C[C@@H](N)[C@H]1CCN(c2cc3c(cc2F)c(=O)c(C(=O)O)cn3C2CC2)C1 (racemic)
IC50 (DNA gyrase): 1390 nM
MIC (Pseudomonas aeruginosa): 0.4 µg/mL (≈ 1.11 µM)
MIC (Klebsiella pneumoniae): 0.1 µg/mL (≈ 0.278 µM)
MIC (Escherichia coli [1]): 0.05 µg/mL (≈ 0.139 µM)
PD50 (Streptococcus pyogenes [2]): 11 mg/kg
ED50 (Escherichia coli [3]): 1 mg/kg
MIC (Enterobacter cloacae): 0.05 µg/mL (≈ 0.139 µM)
MIC (Staphylococcus aureus [4]): 0.05 µg/mL (≈ 0.139 µM)
MIC (Providencia rettgeri): 0.2 µg/mL (≈ 0.556 µM)
ED50 (Escherichia coli [5]): 47 mg/kg
MIC (Enterococcus faecalis [6]): 0.025 µg/mL (≈ 0.0696 µM)
PD50 (Streptococcus pyogenes [7]): 1 mg/kg
MIC (Staphylococcus aureus [8]; [19]): 0.025 µg/mL (≈ 0.0696 µM)
MIC (Streptococcus pyogenes [9]): 0.003 µg/mL (≈ 0.00835 µM)
MIC (Streptococcus pneumoniae [10]): 0.013 µg/mL (≈ 0.0362 µM)

NC1CCN(c2nc3c(cc2F)c(=O)c(C(=O)O)cn3C2CC2)C1 (centres undefined)
Cytotoxicity [11]: 98 µg/mL
IC50 (DNA gyrase): 2260 nM
MIC (Pseudomonas aeruginosa; [20]): 0.1 µg/mL (≈ 0.301 µM)
MIC (Klebsiella pneumoniae; [21]): 0.025 µg/mL (≈ 0.0752 µM)
MIC (Escherichia coli [1]; [22]): 0.013 µg/mL (≈ 0.0391 µM)
ED50 (Streptococcus pyogenes [2]): 32 mg/kg
ED50 (Escherichia coli [3]): 0.6 mg/kg
MIC (Enterobacter cloacae; [23]): 0.025 µg/mL (≈ 0.0752 µM)
MIC (Staphylococcus aureus [4]; [19]): 0.2 µg/mL (≈ 0.602 µM)
MIC (Providencia rettgeri; [24]): 0.05 µg/mL (≈ 0.15 µM)
ED50 (Escherichia coli [5]): 2 mg/kg
MIC (Enterococcus faecalis [6]; [25]): 0.2 µg/mL (≈ 0.602 µM)
MIC (Streptococcus pneumoniae [12]): 0.2 µg/mL (≈ 0.602 µM)
ED50 (Streptococcus pyogenes [7]): 14 mg/kg
MIC (Staphylococcus aureus [8]; [19]): 0.013 µg/mL (≈ 0.0391 µM)
MIC (Streptococcus pyogenes [9]; [26]): 0.2 µg/mL (≈ 0.602 µM)
Dose (Mus musculus [13]): >100 mg/kg

CN[C@H](C)[C@H]1CCN(c2c(F)cc3c(=O)c(C(=O)O)cn(C4CC4)c3c2OC)C1 (racemic)
Cytotoxicity [11]: 33 µg/mL
MIC (Pseudomonas aeruginosa; [20]): 0.8 µg/mL (≈ 1.98 µM)
MIC (Klebsiella pneumoniae; [21]): 0.1 µg/mL (≈ 0.248 µM)
Dose (Mus musculus [14]): >100 mg/kg
MIC (Escherichia coli [1]; [22]): 0.05 µg/mL (≈ 0.124 µM)
MIC (Streptococcus pyogenes [15]): 0.003 µg/mL (≈ 0.00744 µM)
Initial inhibition [16]: < 0.5 µg/mL
ED50 (Escherichia coli [3]): 1 mg/kg
MIC (Enterobacter cloacae; [23]): 0.05 µg/mL (≈ 0.124 µM)
MIC (Staphylococcus aureus [4]; [19]): 0.013 µg/mL (≈ 0.0322 µM)
MIC (Providencia rettgeri; [24]): 0.2 µg/mL (≈ 0.496 µM)
ED50 (Escherichia coli [5]): 5 mg/kg
MIC (Enterococcus faecalis [6]; [25]): 0.025 µg/mL (≈ 0.062 µM)
ED50 (Streptococcus pyogenes [7]): 0.1 mg/kg
MIC (Staphylococcus aureus [8]; [19]): 0.003 µg/mL (≈ 0.00744 µM)
MIC (Streptococcus pneumoniae [10]; [27]): 0.003 µg/mL (≈ 0.00744 µM)

CN[C@H](C)[C@@H]1CCN(c2nc3c(cc2F)c(=O)c(C(=O)O)cn3C2CC2)C1
IC50 [17]: 88 µg/mL (≈ 235 µM)
MIC (Pseudomonas aeruginosa; [20]): 1.6 µg/mL (≈ 4.27 µM)
MIC (Klebsiella pneumoniae; [21]): 0.2 µg/mL (≈ 0.534 µM)
Dose (Mus musculus [14]): 30 mg/kg
MIC (Escherichia coli [1]; [22]): 0.1 µg/mL (≈ 0.267 µM)
ED50 (Escherichia coli [3]): 1 mg/kg
MIC (Enterobacter cloacae; [23]): 0.1 µg/mL (≈ 0.267 µM)
MIC (Staphylococcus aureus [4]; [19]): 0.1 µg/mL (≈ 0.267 µM)
MIC (Providencia rettgeri; [24]): 0.4 µg/mL (≈ 1.07 µM)
ED50 (Escherichia coli [5]): 5 mg/kg
MIC (Enterococcus faecalis [6]; [25]): 0.1 µg/mL (≈ 0.267 µM)
MIC (Staphylococcus aureus [8]; [19]): 0.05 µg/mL (≈ 0.134 µM)
MIC (Streptococcus pyogenes [9]; [26]): 0.05 µg/mL (≈ 0.134 µM)
MIC (Streptococcus pneumoniae [10]; [27]): 0.025 µg/mL (≈ 0.0668 µM)

C[C@@H](N)[C@H]1CCN(c2nc3c(cc2F)c(=O)c(C(=O)O)cn3-c2ccc(F)cc2F)C1 (racemic)
Cytotoxicity [11]: 280 µg/mL
IC50 (DNA gyrase): 1160 nM
MIC (Pseudomonas aeruginosa; [20]): 0.8 µg/mL (≈ 1.85 µM)
MIC (Klebsiella pneumoniae; [21]): 0.2 µg/mL (≈ 0.463 µM)
Dose (Mus musculus [14]): >100 mg/kg
MIC (Escherichia coli [1]; [22]): 0.1 µg/mL (≈ 0.231 µM)
MIC (Streptococcus pyogenes [15]): 0.006 µg/mL (≈ 0.0139 µM)
ED50 (Streptococcus pyogenes [2]): 1 mg/kg
ED50 (Escherichia coli [3]): 1 mg/kg
MIC (Enterobacter cloacae; [23]): 0.2 µg/mL (≈ 0.463 µM)
MIC (Staphylococcus aureus [4]; [19]): 0.05 µg/mL (≈ 0.116 µM)
MIC (Providencia rettgeri; [24]): 0.4 µg/mL (≈ 0.925 µM)
PD50 (Escherichia coli [5]): 3 mg/kg
MIC (Enterococcus faecalis [6]; [25]): 0.025 µg/mL (≈ 0.0578 µM)
ED50 (Streptococcus pyogenes [7]): 1 mg/kg
MIC (Staphylococcus aureus [8]; [19]): 0.006 µg/mL (≈ 0.0139 µM)
MIC (Streptococcus pneumoniae [10]; [27]): 0.006 µg/mL (≈ 0.0139 µM)

C[C@@H](N)[C@H]1CCN(c2nc3c(cc2F)c(=O)c(C(=O)O)cn3C2CC2)C1 (racemic)
Cytotoxicity [11]: 84 µg/mL
IC50 (DNA gyrase): 6940 nM
MIC (Pseudomonas aeruginosa; [20]): 0.8 µg/mL (≈ 2.22 µM)
MIC (Klebsiella pneumoniae; [21]): 0.1 µg/mL (≈ 0.277 µM)
MIC (Escherichia coli [1]; [22]): 0.05 µg/mL (≈ 0.139 µM)
PD50 (Streptococcus pyogenes [2]): 15 mg/kg
PD50 (Escherichia coli [3]): 1 mg/kg
MIC (Enterobacter cloacae; [23]): 0.05 µg/mL (≈ 0.139 µM)
MIC (Staphylococcus aureus [4]): 0.2 µg/mL (≈ 0.555 µM)
MIC (Providencia rettgeri; [24]): 0.2 µg/mL (≈ 0.555 µM)
MIC (Enterococcus faecalis [6]): 0.1 µg/mL (≈ 0.277 µM)
ED50 (Streptococcus pyogenes [7]): 5 mg/kg
MIC (Staphylococcus aureus [8]): 0.025 µg/mL (≈ 0.0694 µM)
MIC (Streptococcus pyogenes [9]): 0.05 µg/mL (≈ 0.139 µM)
Dose (Mus musculus [13]): >100 mg/kg
MIC (Streptococcus pneumoniae [10]): 0.05 µg/mL (≈ 0.139 µM)

CCn1cc(C(=O)O)c(=O)c2cc(F)c(N3CC[C@@H]([C@@H](C)N)C3)c(F)c21
MIC (Pseudomonas aeruginosa; [20]): 1.6 µg/mL (≈ 4.38 µM)
MIC (Klebsiella pneumoniae; [21]): 0.2 µg/mL (≈ 0.547 µM)
MIC (Escherichia coli [1]; [22]): 0.1 µg/mL (≈ 0.274 µM)
ED50 (Streptococcus pyogenes [2]): 19 mg/kg
ED50 (Escherichia coli [3]): 2 mg/kg
MIC (Enterobacter cloacae; [23]): 0.1 µg/mL (≈ 0.274 µM)
MIC (Staphylococcus aureus [4]; [19]): 0.1 µg/mL (≈ 0.274 µM)
MIC (Providencia rettgeri; [24]): 0.4 µg/mL (≈ 1.09 µM)
ED50 (Escherichia coli [5]): 15 mg/kg
MIC (Enterococcus faecalis [18]): 0.1 µg/mL (≈ 0.274 µM)
ED50 (Streptococcus pyogenes [7]): 2 mg/kg
MIC (Staphylococcus aureus [8]; [19]): 0.025 µg/mL (≈ 0.0684 µM)
MIC (Streptococcus pyogenes [9]; [26]): 0.05 µg/mL (≈ 0.137 µM)
MIC (Streptococcus pneumoniae [10]; [27]): 0.05 µg/mL (≈ 0.137 µM)
